Reference: ChEMBL document CHEMBL5344404, “Design and optimization of oestrogen receptor PROTACs based on 4-hydroxytamoxifen” (Eur J Med Chem, 2022)
Each block holds one molecule with its values, some of them ahead of it. Calls of active or inactive are those of the source. The calls are words filed in the database; no cut-off is given here.

Legend:
[1] = target: T1, Protein cereblon/Estrogen receptor (Homo sapiens, UniProt P03372+Q96SW2); experiment: PROTAC activity at CRBN/ERalpha in human MCF7 cells assessed as reduction in ERalpha protein level at 1 uM measured after 24 hrs by Western blot analysis; assay type: cell-based
Method in brief: (§1)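 MCF-7 cells given the PROTAC at 1 µM for periods of 1–48 h, with DMSO controls held 48 h. Cell lysates immunoblotted for ERα.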
Target sequence in this assay (P03372 whole entry, looked up): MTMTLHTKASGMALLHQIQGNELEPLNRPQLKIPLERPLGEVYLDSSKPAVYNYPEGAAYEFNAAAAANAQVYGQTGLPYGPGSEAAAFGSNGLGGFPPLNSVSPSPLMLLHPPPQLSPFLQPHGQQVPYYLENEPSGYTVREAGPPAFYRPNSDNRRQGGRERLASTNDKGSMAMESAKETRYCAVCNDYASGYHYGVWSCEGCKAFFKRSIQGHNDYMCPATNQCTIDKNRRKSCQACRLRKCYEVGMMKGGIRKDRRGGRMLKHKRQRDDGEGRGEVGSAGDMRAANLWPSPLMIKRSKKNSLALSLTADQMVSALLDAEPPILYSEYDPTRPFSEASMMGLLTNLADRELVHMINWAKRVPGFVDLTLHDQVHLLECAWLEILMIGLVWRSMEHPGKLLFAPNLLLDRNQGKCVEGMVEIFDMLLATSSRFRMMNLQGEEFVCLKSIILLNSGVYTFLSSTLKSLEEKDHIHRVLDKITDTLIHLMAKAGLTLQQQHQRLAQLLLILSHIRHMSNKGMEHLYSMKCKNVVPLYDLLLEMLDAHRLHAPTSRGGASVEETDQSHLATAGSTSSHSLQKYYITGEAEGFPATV
Target sequence in this assay (Q96SW2 whole entry, looked up): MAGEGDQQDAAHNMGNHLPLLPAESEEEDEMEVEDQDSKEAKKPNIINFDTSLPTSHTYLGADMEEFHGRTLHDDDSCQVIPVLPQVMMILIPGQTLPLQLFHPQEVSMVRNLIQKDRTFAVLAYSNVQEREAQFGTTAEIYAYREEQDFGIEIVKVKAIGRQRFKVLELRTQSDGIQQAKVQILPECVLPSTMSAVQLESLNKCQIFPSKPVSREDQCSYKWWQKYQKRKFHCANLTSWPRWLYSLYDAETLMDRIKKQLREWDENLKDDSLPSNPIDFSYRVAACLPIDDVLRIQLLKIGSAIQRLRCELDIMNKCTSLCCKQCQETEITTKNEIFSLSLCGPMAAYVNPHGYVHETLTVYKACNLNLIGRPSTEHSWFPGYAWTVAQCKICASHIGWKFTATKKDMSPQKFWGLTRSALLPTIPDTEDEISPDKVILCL

[2] = target: T1, Protein cereblon/Estrogen receptor; experiment: PROTAC activity at CRBN/ERalpha in human MCF7 cells assessed as reduction in ERalpha protein level at 5 to 10 uM measured after 24 hrs by Western blot analysis; assay type: cell-based; settings: dose 5-10 µM
Method in brief: (§2)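 MCF-7 breast cancer cells exposed to the PROTAC over a concentration series for 24 h. ERα in cell lysates then assessed by immunoblotting.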
Target sequence in this assay (P03372 whole entry, looked up): as the sequence (P03372 whole entry, looked up) above
Target sequence in this assay (Q96SW2 whole entry, looked up): as the sequence (Q96SW2 whole entry, looked up) above

[3] = target: T1, Protein cereblon/Estrogen receptor; experiment: PROTAC activity at CRBN/ERalpha in human MCF7 cells assessed as reduction in ERalpha protein level at 1 to 5 uM incubated for 24 hrs by Western blot analysis; assay type: cell-based; settings: dose 1-5 µM; method in brief: as §2
Target sequence in this assay (P03372 whole entry, looked up): as the sequence (P03372 whole entry, looked up) above
Target sequence in this assay (Q96SW2 whole entry, looked up): as the sequence (Q96SW2 whole entry, looked up) above

[4] = target: T1, Protein cereblon/Estrogen receptor; experiment: PROTAC activity at CRBN/ERalpha in human MCF7 cells assessed as reduction in ERalpha protein level at 1 uM measured after 1 to 12 hrs by Western blot analysis; assay type: cell-based; settings: time 1-12 hrs; method in brief: as §1
Target sequence in this assay (P03372 whole entry, looked up): as the sequence (P03372 whole entry, looked up) above
Target sequence in this assay (Q96SW2 whole entry, looked up): as the sequence (Q96SW2 whole entry, looked up) above

[5] = target: T1, Protein cereblon/Estrogen receptor; experiment: PROTAC activity at CRBN/ERalpha in human MCF7 cells assessed as reduction in ERalpha protein level at 1 uM pretreated with bortezomib at 1 uM for 1 hr followed by compound addition for 12 hrs by Western blot analysis; assay type: cell-based
Method in brief: (§3)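 Rescue assay in MCF-7 cells. Cells pre-treated 1 h with bortezomib 1 µM or MLN4924 1 µM, then given the PROTAC at 1 µM for 12 h. ERα read by immunoblot.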
Target sequence in this assay (P03372 whole entry, looked up): as the sequence (P03372 whole entry, looked up) above
Target sequence in this assay (Q96SW2 whole entry, looked up): as the sequence (Q96SW2 whole entry, looked up) above

[6] = target: T1, Protein cereblon/Estrogen receptor; experiment: PROTAC activity at CRBN/ERalpha in human MCF7 cells assessed as reduction in ERalpha protein level incubated for 24 hrs by Western blot analysis; assay type: cell-based
Method in brief: (§4)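 MCF-7 cells treated 24 h across a broad concentration range. ERα quantified on Western blots and normalized to GAPDH, then plotted against PROTAC concentration to give DC50 (concentration giving 50% protein degradation). Replicates: 2 biological for the CRBN series, triplicates for the VHL series.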
Target sequence in this assay (P03372 whole entry): as the sequence (P03372 whole entry, looked up) above
Target sequence in this assay (Q96SW2 whole entry): as the sequence (Q96SW2 whole entry, looked up) above

[7] = target: T1, Protein cereblon/Estrogen receptor; experiment: PROTAC activity at CRBN/ERalpha in human MCF7 cells assessed as reduction in ERalpha protein level at 1 uM pretreated with MLN4924 at 1 uM for 1 hr followed by compound addition for 12 hrs by Western blot analysis; assay type: cell-based; method in brief: as §3
Target sequence in this assay (P03372 whole entry, looked up): as the sequence (P03372 whole entry, looked up) above
Target sequence in this assay (Q96SW2 whole entry, looked up): as the sequence (Q96SW2 whole entry, looked up) above

[8] = target: Estrogen receptor/E3 ubiquitin-protein ligase XIAP (Homo sapiens, UniProt P03372+P98170); experiment: PROTAC activity at XIAP/ERalpha (unknown origin); assay type: protein assay
Sequence of Estrogen receptor/E3 ubiquitin-protein ligase XIAP (P03372 whole entry): as the sequence (P03372 whole entry, looked up) above
Sequence of Estrogen receptor/E3 ubiquitin-protein ligase XIAP (P98170 whole entry): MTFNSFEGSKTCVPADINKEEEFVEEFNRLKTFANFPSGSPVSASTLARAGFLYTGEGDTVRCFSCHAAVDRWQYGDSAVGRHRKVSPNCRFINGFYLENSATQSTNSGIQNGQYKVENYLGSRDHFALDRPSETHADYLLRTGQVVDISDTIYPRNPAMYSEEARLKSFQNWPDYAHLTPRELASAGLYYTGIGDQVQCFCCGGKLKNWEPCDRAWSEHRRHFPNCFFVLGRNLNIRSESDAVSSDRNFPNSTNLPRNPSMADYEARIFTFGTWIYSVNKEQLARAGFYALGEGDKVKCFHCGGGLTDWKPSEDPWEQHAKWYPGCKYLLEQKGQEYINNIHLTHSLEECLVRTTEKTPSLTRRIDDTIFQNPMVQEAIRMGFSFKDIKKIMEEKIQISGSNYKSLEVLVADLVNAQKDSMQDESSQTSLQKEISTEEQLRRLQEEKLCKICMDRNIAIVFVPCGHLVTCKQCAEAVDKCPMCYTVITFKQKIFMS

[9] = target: T2, von Hippel-Lindau disease tumor suppressor/Estrogen receptor (Homo sapiens, UniProt P03372+P40337); experiment: PROTAC activity at VHL E3 ligase/ERalpha in human T47D cells assessed as reduction in ERalpha protein level at 0.01 to 10 uM incubated for 24 hrs by Western blot analysis; assay type: cell-based; settings: dose 0.01-10 µM
Target sequence in this assay (P03372 whole entry, looked up): as the sequence (P03372 whole entry, looked up) above
Target sequence in this assay (P40337 whole entry, looked up): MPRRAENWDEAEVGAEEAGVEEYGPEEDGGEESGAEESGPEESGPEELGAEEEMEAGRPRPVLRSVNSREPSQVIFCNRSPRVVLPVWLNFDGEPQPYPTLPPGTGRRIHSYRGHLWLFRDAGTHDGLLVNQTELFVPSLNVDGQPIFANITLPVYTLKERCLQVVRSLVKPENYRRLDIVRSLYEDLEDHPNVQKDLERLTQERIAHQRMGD

[10] = target: T2, von Hippel-Lindau disease tumor suppressor/Estrogen receptor; experiment: PROTAC activity at VHL E3 ligase/ERalpha in human MCF7 cells assessed as reduction in ERalpha protein level at 2500 nM pretreated with MLN4924 at 1 uM for 30 mins followed by compound addition and measured after 6 hrs by Western blot analysis; assay type: cell-based
Target sequence in this assay (P03372 whole entry, looked up): as the sequence (P03372 whole entry, looked up) above
Target sequence in this assay (P40337 whole entry, looked up): as the sequence (P40337 whole entry, looked up) above

[11] = target: T2, von Hippel-Lindau disease tumor suppressor/Estrogen receptor; experiment: PROTAC activity at VHL E3 ligase/ERalpha in human MCF7 cells assessed as reduction in ERalpha protein level incubated for 24 hrs by Western blot analysis; assay type: cell-based; method in brief: as §4
Target sequence in this assay (P03372 whole entry): as the sequence (P03372 whole entry, looked up) above
Target sequence in this assay (P40337 whole entry): as the sequence (P40337 whole entry, looked up) above

[12] = target: T2, von Hippel-Lindau disease tumor suppressor/Estrogen receptor; experiment: PROTAC activity at VHL E3 ligase/ERalpha in human MCF7 cells assessed as reduction in ERalpha protein level at 10 nM incubated for 24 hrs by Western blot analysis; assay type: cell-based
Target sequence in this assay (P03372 whole entry, looked up): as the sequence (P03372 whole entry, looked up) above
Target sequence in this assay (P40337 whole entry, looked up): as the sequence (P40337 whole entry, looked up) above

[13] = target: T2, von Hippel-Lindau disease tumor suppressor/Estrogen receptor; experiment: PROTAC activity at VHL E3 ligase/ERalpha in human MCF7 cells assessed as reduction in ERalpha protein level at 2500 nM pretreated with carfilzomib at 1 uM for 30 mins followed by compound addition and measured after 6 hrs by Western blot analysis; assay type: cell-based
Target sequence in this assay (P03372 whole entry, looked up): as the sequence (P03372 whole entry, looked up) above
Target sequence in this assay (P40337 whole entry, looked up): as the sequence (P40337 whole entry, looked up) above

[14] = target: T2, von Hippel-Lindau disease tumor suppressor/Estrogen receptor; experiment: PROTAC activity at VHL E3 ligase/ERalpha in human MCF7 cells assessed as reduction in ERalpha protein level at 0.01 to 10 uM incubated for 24 hrs by Western blot analysis; assay type: cell-based; settings: dose 0.01-10 µM
Method in brief: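 MCF-7 cells incubated with the PROTAC at several concentrations for 24 h. Lysates analysed by immunoblotting for ERα.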
Target sequence in this assay (P03372 whole entry, looked up): as the sequence (P03372 whole entry, looked up) above
Target sequence in this assay (P40337 whole entry, looked up): as the sequence (P40337 whole entry, looked up) above

[15] = target: T2, von Hippel-Lindau disease tumor suppressor/Estrogen receptor; experiment: PROTAC activity at VHL/ERalpha (unknown origin); assay type: protein assay
Target sequence in this assay (P03372 whole entry): as the sequence (P03372 whole entry, looked up) above
Target sequence in this assay (P40337 whole entry): as the sequence (P40337 whole entry, looked up) above

SMILES: CC/C(=C(\c1ccc(O)cc1)c1ccc(OCCN(C)C(=O)CCc2cn(CCOCCOCCOCCNc3cccc4c3C(=O)N(C3CCC(=O)N(C)C3=O)C4=O)nn2)cc1)c1ccccc1 (configuration not stated)
Activity [1]: inactive
Activity [2]: Active

SMILES: CC/C(=C(\c1ccc(O)cc1)c1ccc(OCCN(C)C(=O)CCc2cn(CCOCCOCCOCCNc3cccc4c3C(=O)N(C3CCC(=O)NC3=O)C4=O)nn2)cc1)c1ccccc1 (configuration not stated)
Activity [3]: Active
Activity [4]: inactive
Activity [5]: inactive
EC50 [6]: 0.0119 µM
Activity [7]: inactive

SMILES: CC/C(=C(\c1ccc(O)cc1)c1ccc(OCCN(C)C(=O)CCc2cn(CCOCCNc3cccc4c3C(=O)N(C3CCC(=O)NC3=O)C4=O)nn2)cc1)c1ccccc1 (configuration not stated)
Activity [3]: Active

SMILES: CC[C@H](C)[C@H](NC(=O)[C@H](Cc1ccc(O)cc1)NC(=O)[C@@H]1CC(O)CN1C(=O)[C@H](C)NC(=O)[C@H](CC(C)C)NC(=O)CCCCCCC(=O)NCC(=O)OC1CC[C@H]2[C@@H]3CCc4cc(O)ccc4[C@H]3CC[C@]12C)C(=O)O (some centres not stated)
EC50 [15]: 16 µM

SMILES: CC/C(=C(\c1ccc(O)cc1)c1ccc(OCCN(C)C(=O)CCc2cn(CCCCCC(=O)N[C@H](C(=O)N3C[C@H](O)C[C@H]3C(=O)N[C@@H](C)c3ccc(-c4scnc4C)cc3)C(C)(C)C)nn2)cc1)c1ccccc1
Activity [9]: Active
Activity [10]: inactive
EC50 [11]: 0.0053 µM
Activity [12]: Active
Activity [13]: inactive

The next lines start with the values.

EC50 [8]: < 1 µM
SMILES: CNCC(=O)N[C@H](C(=O)N1Cc2cc(OCCOCCOCCOCCOc3ccc(Oc4c(-c5ccc(O)cc5)sc5cc(O)ccc45)cc3)ccc2C[C@H]1C(=O)N[C@@H]1CCCc2ccccc21)C(C)(C)C

EC50 [8]: 0.01 µM
SMILES: CC/C(=C(\c1ccc(O)cc1)c1ccc(OCCN(C)C(=O)COCCOCCOCCOc2cccc(C(=O)c3csc([C@@H]4CCCN4C(=O)[C@@H](NC(=O)[C@H](C)NC)C4CCCCC4)n3)c2)cc1)c1ccccc1

Activity [9]: Active
Activity [10]: inactive
EC50 [11]: 0.0045 µM
Activity [12]: Active
Activity [13]: inactive
SMILES: CC/C(=C(\c1ccc(O)cc1)c1ccc(OCCN(C)C(=O)CCc2cn(CCCC(=O)N[C@H](C(=O)N3C[C@H](O)C[C@H]3C(=O)N[C@@H](C)c3ccc(-c4scnc4C)cc3)C(C)(C)C)nn2)cc1)c1ccccc1

Activity [14]: inactive
SMILES: CC/C(=C(\c1ccc(O)cc1)c1ccc(OCCN(C)C(=O)CCc2cn(CCCC(=O)N[C@H](C(=O)N3C[C@@H](O)C[C@H]3C(=O)N[C@@H](C)c3ccc(-c4scnc4C)cc3)C(C)(C)C)nn2)cc1)c1ccccc1
